According to ChEMBL document CHEMBL4689842, “EUbOPEN Chemogenomics Library wave 1” (2021):

Tested on: Fibroblast
Test: Multiplex assay against human fibroblast
Type: toxicity, cell-based
Method in brief: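 With compound added, live cells were imaged on a CQ1 microscope at 37°C and 5% CO2; staining with Hoechst33342, BioTracker Green Microtubule Cytoskeleton Dye, MitoTracker Red and Annexin V Alexa Fluor 680 had been done at seeding. The CellPathfinder machine-learning gating scheme split cells into Hoechst high-intensity objects or normal cells, normal cells into healthy, pyknosed or fragmented nuclei, and pyknosed cells into mitotic or apoptotic. The tubulin, mitochondrial-mass and membrane-permeability phenotypes are per cents of healthy-nucleus cells.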

[1] = 12 h, 1 µM, compound concentration 1 uM, replicate 1
[2] = 12 h, 1 µM, compound concentration 1 uM, replicate 2
[3] = 12 h, 10 µM, compound concentration 10 uM, replicate 1
[4] = 12 h, 10 µM, compound concentration 10 uM, replicate 2
[5] = 24 h, 1 µM, compound concentration 1 uM, replicate 1
[6] = 24 h, 1 µM, compound concentration 1 uM, replicate 2
[7] = 24 h, 10 µM, compound concentration 10 uM, replicate 1
[8] = 24 h, 10 µM, compound concentration 10 uM, replicate 2
[9] = 48 h, 1 µM, compound concentration 1 uM, replicate 1
[10] = 48 h, 1 µM, compound concentration 1 uM, replicate 2
[11] = 48 h, 10 µM, compound concentration 10 uM, replicate 1
[12] = 48 h, 10 µM, compound concentration 10 uM, replicate 2

Structure (SMILES): COc1cc2ncn(-c3cc(OCc4ccccc4C(F)(F)F)c(C(N)=O)s3)c2cc1OC [GW843682X]
- Population Apoptotic (%) [1]: 62%
- Population Fragmented Nuclei (%) [1]: 29%
- Population Healthy Nuclei (%) [1]: 40%
- Population Hoechst High Intensity Objects (%) [1]: 14%
- Population Membrane Permeable-Phenotype (%) [1]: 28%
- Population Mitochondria Different-Phenotype (%) [1]: 2%
- Population Mitotic Cells (%) [1]: 37%
- Population Normal (%) [1]: 85%
- Population Pyknosed Nuclei (%) [1]: 29%
- Population Tubulin-Different-Phenotype (%) [1]: 54%
- Total Cell Count [1]: 145
- Population Apoptotic (%) [2]: 50%
- Population Fragmented Nuclei (%) [2]: 9%
- Population Healthy Nuclei (%) [2]: 80%
- Population Hoechst High Intensity Objects (%) [2]: 10%
- Population Membrane Permeable-Phenotype (%) [2]: 12%
- Population Mitochondria Different-Phenotype (%) [2]: 10%
- Population Mitotic Cells (%) [2]: 50%
- Population Normal (%) [2]: 89%
- Population Pyknosed Nuclei (%) [2]: 9%
- Population Tubulin-Different-Phenotype (%) [2]: 20%
- Total Cell Count [2]: 83
- Population Apoptotic (%) [3]: 54%
- Population Fragmented Nuclei (%) [3]: 18%
- Population Healthy Nuclei (%) [3]: 40%
- Population Hoechst High Intensity Objects (%) [3]: 17%
- Population Membrane Permeable-Phenotype (%) [3]: 19%
- Population Mitochondria Different-Phenotype (%) [3]: 29%
- Population Mitotic Cells (%) [3]: 45%
- Population Normal (%) [3]: 82%
- Population Pyknosed Nuclei (%) [3]: 41%
- Population Tubulin-Different-Phenotype (%) [3]: 88%
- Total Cell Count [3]: 182
- Population Apoptotic (%) [4]: 50%
- Population Fragmented Nuclei (%) [4]: 13%
- Population Healthy Nuclei (%) [4]: 75%
- Population Hoechst High Intensity Objects (%) [4]: 6%
- Population Membrane Permeable-Phenotype (%) [4]: 25%
- Population Mitochondria Different-Phenotype (%) [4]: 88%
- Population Mitotic Cells (%) [4]: 50%
- Population Normal (%) [4]: 93%
- Population Pyknosed Nuclei (%) [4]: 11%
- Population Tubulin-Different-Phenotype (%) [4]: 98%
- Total Cell Count [4]: 68
- Population Apoptotic (%) [5]: 61%
- Population Fragmented Nuclei (%) [5]: 27%
- Population Healthy Nuclei (%) [5]: 45%
- Population Hoechst High Intensity Objects (%) [5]: 16%
- Population Membrane Permeable-Phenotype (%) [5]: 28%
- Population Mitochondria Different-Phenotype (%) [5]: 7%
- Population Mitotic Cells (%) [5]: 38%
- Population Normal (%) [5]: 83%
- Population Pyknosed Nuclei (%) [5]: 26%
- Population Tubulin-Different-Phenotype (%) [5]: 66%
- Total Cell Count [5]: 139
- Population Apoptotic (%) [6]: 55%
- Population Fragmented Nuclei (%) [6]: 11%
- Population Healthy Nuclei (%) [6]: 74%
- Population Hoechst High Intensity Objects (%) [6]: 5%
- Population Membrane Permeable-Phenotype (%) [6]: 10%
- Population Mitochondria Different-Phenotype (%) [6]: 19%
- Population Mitotic Cells (%) [6]: 44%
- Population Normal (%) [6]: 94%
- Population Pyknosed Nuclei (%) [6]: 14%
- Population Tubulin-Different-Phenotype (%) [6]: 17%
- Total Cell Count [6]: 85
- Population Apoptotic (%) [7]: 74%
- Population Fragmented Nuclei (%) [7]: 14%
- Population Healthy Nuclei (%) [7]: 41%
- Population Hoechst High Intensity Objects (%) [7]: 21%
- Population Membrane Permeable-Phenotype (%) [7]: 25%
- Population Mitochondria Different-Phenotype (%) [7]: 32%
- Population Mitotic Cells (%) [7]: 25%
- Population Normal (%) [7]: 78%
- Population Pyknosed Nuclei (%) [7]: 43%
- Population Tubulin-Different-Phenotype (%) [7]: 94%
- Total Cell Count [7]: 171
- Population Apoptotic (%) [8]: 50%
- Population Fragmented Nuclei (%) [8]: 13%
- Population Healthy Nuclei (%) [8]: 69%
- Population Hoechst High Intensity Objects (%) [8]: 9%
- Population Membrane Permeable-Phenotype (%) [8]: 41%
- Population Mitochondria Different-Phenotype (%) [8]: 91%
- Population Mitotic Cells (%) [8]: 50%
- Population Normal (%) [8]: 90%
- Population Pyknosed Nuclei (%) [8]: 17%
- Population Tubulin-Different-Phenotype (%) [8]: 97%
- Total Cell Count [8]: 67
- Population Apoptotic (%) [9]: 52%
- Population Fragmented Nuclei (%) [9]: 39%
- Population Healthy Nuclei (%) [9]: 38%
- Population Hoechst High Intensity Objects (%) [9]: 18%
- Population Membrane Permeable-Phenotype (%) [9]: 21%
- Population Mitochondria Different-Phenotype (%) [9]: 7%
- Population Mitotic Cells (%) [9]: 47%
- Population Normal (%) [9]: 81%
- Population Pyknosed Nuclei (%) [9]: 21%
- Population Tubulin-Different-Phenotype (%) [9]: 65%
- Total Cell Count [9]: 130
- Population Apoptotic (%) [10]: 75%
- Population Fragmented Nuclei (%) [10]: 22%
- Population Healthy Nuclei (%) [10]: 73%
- Population Hoechst High Intensity Objects (%) [10]: 9%
- Population Membrane Permeable-Phenotype (%) [10]: 13%
- Population Mitochondria Different-Phenotype (%) [10]: 1%
- Population Mitotic Cells (%) [10]: 25%
- Population Normal (%) [10]: 90%
- Population Pyknosed Nuclei (%) [10]: 3%
- Population Tubulin-Different-Phenotype (%) [10]: 53%
- Total Cell Count [10]: 120
- Population Apoptotic (%) [11]: 61%
- Population Fragmented Nuclei (%) [11]: 27%
- Population Healthy Nuclei (%) [11]: 45%
- Population Hoechst High Intensity Objects (%) [11]: 19%
- Population Membrane Permeable-Phenotype (%) [11]: 24%
- Population Mitochondria Different-Phenotype (%) [11]: 13%
- Population Mitotic Cells (%) [11]: 38%
- Population Normal (%) [11]: 80%
- Population Pyknosed Nuclei (%) [11]: 27%
- Population Tubulin-Different-Phenotype (%) [11]: 95%
- Total Cell Count [11]: 177
- Population Apoptotic (%) [12]: 50%
- Population Fragmented Nuclei (%) [12]: 29%
- Population Healthy Nuclei (%) [12]: 55%
- Population Hoechst High Intensity Objects (%) [12]: 16%
- Population Membrane Permeable-Phenotype (%) [12]: 6%
- Population Mitochondria Different-Phenotype (%) [12]: 21%
- Population Mitotic Cells (%) [12]: 50%
- Population Normal (%) [12]: 83%
- Population Pyknosed Nuclei (%) [12]: 14%
- Population Tubulin-Different-Phenotype (%) [12]: 92%
- Total Cell Count [12]: 162

Structure (SMILES): Cc1ccc(C)c(Oc2ccncc2C(=O)N2CCN(C3CC3)c3ccccc32)c1
- Population Apoptotic (%) [1]: 75%
- Population Fragmented Nuclei (%) [1]: 20%
- Population Healthy Nuclei (%) [1]: 58%
- Population Hoechst High Intensity Objects (%) [1]: 13%
- Population Normal (%) [1]: 86%
- Total Cell Count [1]: 90
- Population Apoptotic (%) [2]: 66%
- Population Healthy Nuclei (%) [2]: 75%
- Population Hoechst High Intensity Objects (%) [2]: 10%
- Population Normal (%) [2]: 89%
- Total Cell Count [2]: 73
- Population Apoptotic (%) [3]: 59%
- Population Fragmented Nuclei (%) [3]: 27%
- Population Healthy Nuclei (%) [3]: 43%
- Population Hoechst High Intensity Objects (%) [3]: 10%
- Population Normal (%) [3]: 89%
- Total Cell Count [3]: 178
- Population Apoptotic (%) [4]: 33%
- Population Fragmented Nuclei (%) [4]: 6%
- Population Healthy Nuclei (%) [4]: 72%
- Population Hoechst High Intensity Objects (%) [4]: 3%
- Population Normal (%) [4]: 96%
- Total Cell Count [4]: 59
- Population Apoptotic (%) [5]: 52%
- Population Fragmented Nuclei (%) [5]: 19%
- Population Healthy Nuclei (%) [5]: 56%
- Population Hoechst High Intensity Objects (%) [5]: 19%
- Population Normal (%) [5]: 80%
- Total Cell Count [5]: 88
- Population Apoptotic (%) [6]: 42%
- Population Fragmented Nuclei (%) [6]: 27%
- Population Healthy Nuclei (%) [6]: 60%
- Population Hoechst High Intensity Objects (%) [6]: 6%
- Population Normal (%) [6]: 93%
- Total Cell Count [6]: 71
- Population Apoptotic (%) [7]: 55%
- Population Fragmented Nuclei (%) [7]: 26%
- Population Healthy Nuclei (%) [7]: 51%
- Population Hoechst High Intensity Objects (%) [7]: 6%
- Population Normal (%) [7]: 93%
- Total Cell Count [7]: 189
- Population Apoptotic (%) [8]: 53%
- Population Healthy Nuclei (%) [8]: 66%
- Population Hoechst High Intensity Objects (%) [8]: 7%
- Population Normal (%) [8]: 92%
- Total Cell Count [8]: 65
- Population Apoptotic (%) [9]: 80%
- Population Fragmented Nuclei (%) [9]: 23%
- Population Healthy Nuclei (%) [9]: 57%
- Population Hoechst High Intensity Objects (%) [9]: 11%
- Population Normal (%) [9]: 88%
- Total Cell Count [9]: 87
- Population Apoptotic (%) [10]: 50%
- Population Fragmented Nuclei (%) [10]: 24%
- Population Healthy Nuclei (%) [10]: 72%
- Population Normal (%) [10]: 84%
- Total Cell Count [10]: 91
- Population Apoptotic (%) [11]: 66%
- Population Fragmented Nuclei (%) [11]: 40%
- Population Healthy Nuclei (%) [11]: 52%
- Population Hoechst High Intensity Objects (%) [11]: 9%
- Population Normal (%) [11]: 91%
- Total Cell Count [11]: 211
- Population Apoptotic (%) [12]: 25%
- Population Fragmented Nuclei (%) [12]: 42%
- Population Healthy Nuclei (%) [12]: 54%
- Population Hoechst High Intensity Objects (%) [12]: 7%
- Population Normal (%) [12]: 92%
- Total Cell Count [12]: 159
